From ChEMBL document CHEMBL4145521, “Regioselective synthesis of 3,4-diaryl-5-unsubstituted isoxazoles, analogues of natural cytostatic combretastatin A4” (Eur J Med Chem, 2018)

How the values were obtained:
Assay type in all cases: functional
HCT-15 = assay: Cytotoxicity against human HCT15 cells assessed as cell growth at 1 uM incubated for 48 hrs by sulforhodamine B assay relative to control; details: HCT-15, 48 h, read-out: Activity
Paracentrotus lividus = assay: Antimitotic activity against Paracentrotus lividus embryo assessed as embryo spinning after 15 mins to 20 hrs by light microscopy
In short: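 Free-swimming blastulae from the same culture were used just after hatching (8–10 h post-fertilization). They were kept in filtered seawater at room temperature and exposed to 2-fold decreasing concentrations. Spinning at the well bottom instead of forward swimming was monitored from 15 min to 20 h under light microscopy. The effective threshold concentration was recorded from duplicates.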

UO-31 = assay: Cytotoxicity against human UO31 cells assessed as cell growth at 10 uM incubated for 48 hrs by sulforhodamine B assay relative to control; details: UO-31, 48 h, read-out: Activity
NCI-H460 = assay: Cytotoxicity against human NCI-H460 cells assessed as cell growth at 0.1 uM incubated for 48 hrs by sulforhodamine B assay relative to control; details: NCI-H460, 48 h, read-out: Activity
SF-295 = assay: Cytotoxicity against human SF295 cells assessed as cell growth at 100 uM incubated for 48 hrs by sulforhodamine B assay relative to control; details: SF-295, 48 h, read-out: Activity
HT-29 = assay: Cytotoxicity against human HT-29 cells incubated for 48 hrs by sulforhodamine B assay; details: HT-29, 48 h
SN12C [1] = assay: Cytotoxicity against human SN12C cells assessed as cell growth at 0.1 uM incubated for 48 hrs by sulforhodamine B assay relative to control; details: read-out: Activity
EKVX [2] = assay: Cytotoxicity against human EKVX cells incubated for 48 hrs by sulforhodamine B assay
OVCAR-4 [3] = assay: Cytotoxicity against human OVCAR4 cells assessed as cell growth at 0.1 uM incubated for 48 hrs by sulforhodamine B assay relative to control; details: OVCAR-4, 48 h, read-out: Activity
SF-268 = assay: Cytotoxicity against human SF268 cells assessed as cell growth at 100 uM incubated for 48 hrs by sulforhodamine B assay relative to control; details: SF-268, 48 h, read-out: Activity
OVCAR-4 [4] = assay: Cytotoxicity against human OVCAR4 cells assessed as cell growth at 1 uM incubated for 48 hrs by sulforhodamine B assay relative to control; details: OVCAR-4, 48 h, read-out: Activity
SN12C [5] = assay: Cytotoxicity against human SN12C cells assessed as cell growth at 1 uM incubated for 48 hrs by sulforhodamine B assay relative to control; details: read-out: Activity
LOX IMVI [6] = assay: Cytotoxicity against human LOXIMVI cells assessed as cell growth at 1 uM incubated for 48 hrs by sulforhodamine B assay relative to control; details: read-out: Activity
SF-539 = assay: Cytotoxicity against human SF539 cells assessed as cell growth at 0.1 uM incubated for 48 hrs by sulforhodamine B assay relative to control; details: SF-539, 48 h, read-out: Activity
OVCAR-8 = assay: Cytotoxicity against human OVCAR8 cells incubated for 48 hrs by sulforhodamine B assay; details: OVCAR-8, 48 h
NCI/ADR-RES = assay: Cytotoxicity against human NCI/ADR-RES cells assessed as cell growth at 10 uM incubated for 48 hrs by sulforhodamine B assay relative to control; details: read-out: Activity
EKVX [7] = assay: Cytotoxicity against human EKVX cells assessed as cell growth at 0.1 uM incubated for 48 hrs by sulforhodamine B assay relative to control; details: read-out: Activity
IGROV-1 = assay: Cytotoxicity against human IGROV1 cells assessed as cell growth at 0.01 uM incubated for 48 hrs by sulforhodamine B assay relative to control; details: IGROV-1, 48 h, read-out: Activity
SK-MEL-2 = assay: Cytotoxicity against human SK-MEL-2 cells assessed as cell growth at 0.1 uM incubated for 48 hrs by sulforhodamine B assay relative to control; details: SK-MEL-2, 48 h, read-out: Activity
M14 = assay: Cytotoxicity against human M14 cells assessed as cell growth at 10 uM incubated for 48 hrs by sulforhodamine B assay relative to control; details: M14, 48 h, read-out: Activity
OVCAR-4 [8] = assay: Cytotoxicity against human OVCAR4 cells assessed as cell growth at 100 uM incubated for 48 hrs by sulforhodamine B assay relative to control; details: OVCAR-4, 48 h, read-out: Activity
U-251 = assay: Cytotoxicity against human U251 cells assessed as cell growth at 0.1 uM incubated for 48 hrs by sulforhodamine B assay relative to control; details: U-251, 48 h, read-out: Activity
LOX IMVI [9] = assay: Cytotoxicity against human LOXIMVI cells incubated for 48 hrs by sulforhodamine B assay
LOX IMVI [10] = assay: Cytotoxicity against human LOXIMVI cells assessed as cell growth at 10 uM incubated for 48 hrs by sulforhodamine B assay relative to control; details: read-out: Activity
SNB-75 = assay: Cytotoxicity against human SNB75 cells assessed as cell growth at 10 uM incubated for 48 hrs by sulforhodamine B assay relative to control; details: SNB-75, 48 h, read-out: Activity
SN12C [11] = assay: Cytotoxicity against human SN12C cells assessed as cell growth at 0.01 uM incubated for 48 hrs by sulforhodamine B assay relative to control; details: read-out: Activity
SK-MEL-5 = assay: Cytotoxicity against human SK-MEL-5 cells assessed as cell growth at 100 uM incubated for 48 hrs by sulforhodamine B assay relative to control; details: SK-MEL-5, 48 h, read-out: Activity
UACC-62 = assay: Cytotoxicity against human UACC62 cells assessed as cell growth at 0.1 uM incubated for 48 hrs by sulforhodamine B assay relative to control; details: UACC-62, 48 h, read-out: Activity
OVCAR-3 = assay: Cytotoxicity against human OVCAR3 cells assessed as cell growth at 0.1 uM incubated for 48 hrs by sulforhodamine B assay relative to control; details: OVCAR-3, 48 h, read-out: Activity
NCI-H23 = assay: Cytotoxicity against human NCI-H23 cells assessed as cell growth at 10 uM incubated for 48 hrs by sulforhodamine B assay relative to control; details: NCI-H23, 48 h, read-out: Activity
KM12 = assay: Cytotoxicity against human KM12 cells assessed as cell growth at 1 uM incubated for 48 hrs by sulforhodamine B assay relative to control; details: KM12, 48 h, read-out: Activity
MCF7 = assay: Cytotoxicity against human MCF7 cells assessed as cell growth at 100 uM incubated for 48 hrs by sulforhodamine B assay relative to control; details: MCF7, 48 h, read-out: Activity
[12] = read-out: LC50 (the source's name)
[13] = read-out: pLC50 (the source's name) (converted)

COc1ccc(-c2nocc2-c2cc(OC)c(OC)c(OC)c2)cc1
growth at 1 µM (HCT-15): 23%
EC (Paracentrotus lividus): 1 µM
growth at 10 µM (UO-31): 23%
growth at 0.1 µM (NCI-H460): 30%
growth at 100 µM (SF-295): -35%
GI50 (HT-29; read-out: GI50): 36.5 nM
LC50 (HT-29; read-out: LC50): > 100 µM
TGI (HT-29; read-out: TGI): 12 µM
GI50 (HT-29; read-out: pGI50 (converted)): 36.3 nM
LC50 (HT-29; read-out: pLC50 (converted)): > 100 µM
TGI (HT-29; read-out: pTGI (converted)): 12 µM
growth at 0.1 µM (SN12C [1]): 88%
GI50 (EKVX [2]; read-out: GI50): 96 nM
CC50 (EKVX [2]; [12]): > 100 µM
TGI (EKVX [2]; read-out: TGI): > 100 µM
GI50 (EKVX [2]; read-out: pGI50 (converted)): 95.5 nM
CC50 (EKVX [2]; [13]): > 100 µM
TGI (EKVX [2]; read-out: pTGI): > 100 µM
growth at 0.1 µM (OVCAR-4 [3]): 73%
growth at 100 µM (SF-268): 1%
growth at 1 µM (OVCAR-4 [4]): 49%
growth at 1 µM (SN12C [5]): 47%
growth at 1 µM (LOX IMVI [6]): 43%
growth at 0.1 µM (SF-539): 65%
GI50 (OVCAR-8; read-out: GI50): 327 nM
CC50 (OVCAR-8; [12]): > 100 µM
TGI (OVCAR-8; read-out: TGI): > 100 µM
GI50 (OVCAR-8; read-out: pGI50 (converted)): 324 nM
CC50 (OVCAR-8; [13]): > 100 µM
TGI (OVCAR-8; read-out: pTGI): > 100 µM
growth at 10 µM (NCI/ADR-RES): 9%
growth at 0.1 µM (EKVX [7]): 49%
growth at 0.01 µM (IGROV-1): 97%
growth at 0.1 µM (SK-MEL-2): 39%
growth at 10 µM (M14): 13%
growth at 100 µM (OVCAR-4 [8]): 15%
growth at 0.1 µM (U-251): 48%
GI50 (LOX IMVI [9]; read-out: GI50): 254 nM
LC50 (concentration killing 50% of cells) (LOX IMVI [9]; read-out: LC50): > 100 µM
TGI (LOX IMVI [9]; read-out: TGI): 55.5 µM
GI50 (LOX IMVI [9]; read-out: pGI50 (converted)): 257 nM
LC50 (concentration killing 50% of cells) (LOX IMVI [9]; read-out: pLC50 (converted)): > 100 µM
TGI (LOX IMVI [9]; read-out: pTGI (converted)): 55 µM
growth at 10 µM (LOX IMVI [10]): 21%
growth at 10 µM (SNB-75): 19%
growth at 0.01 µM (SN12C [11]): 107%
growth at 100 µM (SK-MEL-5): -99%
growth at 0.1 µM (UACC-62): 36%
growth at 0.1 µM (OVCAR-3): 15%
growth at 10 µM (NCI-H23): 19%
growth at 1 µM (KM12): 20%
growth at 100 µM (MCF7): 1%
